In ChEMBL document CHEMBL1136006, “New PET imaging agent for the serotonin transporter: [(18)F]ACF (2-[(2-amino-4-chloro-5-fluorophenyl)thio]-N,N-dimethyl-benzenmethanamine)” (J Med Chem, 2002):

Tests used:
[1] = species on record: Rattus norvegicus; assay: Ratio of regional brain distribution of [18F]-ACF radiolabeled compound in rat hippocampus to that of cerebellum after 2 min; assay type: ADME, organism-based; conditions: in vivo
How it was run: (§1)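 Rats, three per time point, given 30 μCi tracer in 0.2 mL saline into femoral vein under ether anesthesia; killed at 2, 30, 60, 120 or 240 min. Cortex, striatum, hippocampus, cerebellum, hypothalamus and rest of brain dissected, weighed, counted; % dose/g against diluted initial dose, then each region divided by cerebellum. Average of three rats ± SD.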

[2] = species on record: Rattus norvegicus; assay: Organ distribution of [18F]-ACF radiolabeled compound in rat muscle after 60 min; assay type: ADME, organism-based, Muscle tissue; conditions: in vivo, 1 h
How it was run: (§2)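 Under ether anesthesia, 30 μCi no-carrier-added tracer in 0.2 mL saline injected into the femoral vein. Rats killed by cardiac excision at the stated time. Organs were removed, weighed and counted; % dose/organ was calculated against counts of a 1% initial-dose standard. Three rats per time, average ± SD.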

[3] = system: Rattus norvegicus; assay: Effect of pretreatment with nisoxatine with a dose of 2 mg/kg (i.v.) on specific binding of [18F]ACF in rat brain cortex; assay type: ADME, organism-based; parameters: dose 2 mg/kg, route intravenous; conditions: in vivo, iv
How it was run: (§3)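 Rats pretreated iv with drug (2 mg/kg) or saline 5 min before iv [18F]ACF (50 μCi). Sacrificed 1 h after tracer. Brain regions were dissected, weighed and counted, and % dose/g was calculated against a diluted initial dose. Drug-treated rats were compared with saline controls by ANOVA/Dunnett's test (p<0.05). Three rats per point, average ± SD.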

[4] = species on record: Rattus norvegicus; assay: Organ distribution of [18F]-ACF radiolabeled compound in rat bone after 240 min; assay type: ADME, organism-based, Bone element; conditions: in vivo, 4 h; how it was run: as §2
[5] = species on record: Rattus norvegicus; assay: Ratio of regional brain distribution of [18F]ACF radiolabeled compound in rat hypothalamus to that of cerebellum after 240 min; assay type: ADME, organism-based; conditions: in vivo, 4 h
How it was run: (§4)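 Rats (three per group) under ether anesthesia got 30 μCi tracer in 0.2 mL saline into the femoral vein and were killed by cardiac excision at the stated time. Cortex, striatum, hippocampus, cerebellum, hypothalamus and the rest of brain were dissected, weighed and gamma counted. %dose/g was taken against counts of a diluted initial dose. Regional ratios are each region's %dose/g over cerebellum's. Mean ± SD.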

[6] = species on record: Rattus norvegicus; assay: Organ distribution of [18F]-ACF radiolabeled compound in rat lung after 2 min; assay type: ADME, organism-based; conditions: in vivo; how it was run: as §2
[7] = species on record: Rattus norvegicus; assay: Ratio of regional brain distribution of [18F]-ACF radiolabeled compound in rat remainder to that of cerebellum after 120 min; assay type: ADME, organism-based; conditions: in vivo, 2 h; how it was run: as §4
[8] = system: Rattus norvegicus; assay: Ratio of effect of pretreatment with (+)-McN5652 with a dose of 2 mg/kg (i.v.) on specific binding of [18F]-ACF in rat brain hippocampus to that of cerebellum; assay type: ADME, organism-based; parameters: dose 2 mg/kg, route intravenous; conditions: in vivo, iv
How it was run: (§5)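 Rats (three per point) pretreated iv with competing drug at 2 mg/kg or saline (control) 5 min before iv [18F]ACF (50 μCi). At 1 h post tracer, brain regions (cortex, striatum, hippocampus, cerebellum, hypothalamus, remainder) dissected, weighed, counted as % dose/g and expressed as ratio to cerebellum. Average ± SD; ANOVA with Dunnett's test vs saline controls, p < 0.05.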

[9] = system: Rattus norvegicus; assay: Ratio of effect of pretreatment with methylphenidate with a dose of 2 mg/kg (i.v.) on specific binding of [18F]ACF in rat brain hypothalamus to that of cerebellum; assay type: ADME, organism-based; parameters: dose 2 mg/kg, route intravenous; conditions: in vivo, iv; how it was run: as §5
[10] = species on record: Rattus norvegicus; assay: Ratio of regional brain distribution of [18F]-ACF radiolabeled compound in rat cortex to that of cerebellum after 240 min; assay type: ADME, organism-based; conditions: in vivo, 4 h; how it was run: as §1
[11] = species on record: Rattus norvegicus; assay: Organ distribution of [18F]ACF radiolabeled compound in rat blood after 2 min; assay type: ADME, organism-based; conditions: in vivo
How it was run: (§6)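 Rats, three per time point, under ether anesthesia; 30 μCi tracer in 0.2 mL saline injected into femoral vein. Sacrificed by cardiac excision under ether at 2, 30, 60, 120 or 240 min. Organs removed, weighed and counted; % dose/organ calculated against counts of 1% of initial dose counted at the same time. Average of three rats ± SD.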

[12] = species on record: Rattus norvegicus; assay: Ratio of regional brain distribution of [18F]-ACF radiolabeled compound in rat hippocampus to that of cerebellum after 30 min; assay type: ADME, organism-based; conditions: in vivo, 0.5 h; how it was run: as §1
[13] = species on record: Rattus norvegicus; assay: Regional brain distribution of [18F]-ACF radiolabeled compound in rat hypothalamus after 240 min; assay type: ADME, organism-based; conditions: in vivo, 4 h; how it was run: as §4
[14] = species on record: Rattus norvegicus; assay: Regional brain distribution of [18F]-ACF radiolabeled compound in rat cortex after 2 min; assay type: ADME, organism-based; conditions: in vivo; how it was run: as §4
[15] = species on record: Rattus norvegicus; assay: Ratio of regional brain distribution of [18F]-ACF radiolabeled compound in rat hippocampus to that of cerebellum after 240 min; assay type: ADME, organism-based; conditions: in vivo, 4 h; how it was run: as §1
[16] = species on record: Rattus norvegicus; assay: Regional brain distribution of [18F]ACF radiolabeled compound in rat cortex after 120 min; assay type: ADME, organism-based; conditions: in vivo, 2 h; how it was run: as §4
[17] = species on record: Rattus norvegicus; assay: Organ distribution of [18F]ACF radiolabeled compound in rat skin after 2 min; assay type: ADME, organism-based; conditions: in vivo; how it was run: as §6
[18] = species on record: Rattus norvegicus; assay: Regional brain distribution of [18F]-ACF radiolabeled compound in rat striatum after 240 min; assay type: ADME, organism-based; conditions: in vivo, 4 h; how it was run: as §4
[19] = system: Rattus norvegicus; assay: Effect of pretreatment with methylphenidate with a dose of 2 mg/kg (i.v.) on specific binding of [18F]-ACF in rat brain remainder; assay type: ADME, organism-based; parameters: dose 2 mg/kg, route intravenous; conditions: in vivo, iv; how it was run: as §3
[20] = system: Rattus norvegicus; assay: Effect of pretreatment with (+)-McN5652 with a dose of 2 mg/kg (i.v.) on specific binding of [18F]ACF in rat brain blood; assay type: ADME, organism-based; parameters: dose 2 mg/kg, route intravenous; conditions: in vivo, iv; how it was run: as §3
[21] = species on record: Rattus norvegicus; assay: Organ distribution of [18F]ACF radiolabeled compound in rat lung after 120 min; assay type: ADME, organism-based; conditions: in vivo, 2 h; how it was run: as §6
[22] = system: Rattus norvegicus; assay: Ratio of effect of pretreatment with (+)-McN5652 with a dose of 2 mg/kg (i.v.) on specific binding of [18F]ACF in rat brain striatum to that of cerebellum; assay type: ADME, organism-based; parameters: dose 2 mg/kg, route intravenous; conditions: in vivo, iv; how it was run: as §5
[23] = species on record: Rattus norvegicus; assay: Ratio of regional brain distribution of [18F]-ACF radiolabeled compound in rat remainder to that of cerebellum after 30 min; assay type: ADME, organism-based; conditions: in vivo, 0.5 h; how it was run: as §4
[24] = species on record: Rattus norvegicus; assay: Regional brain distribution of [18F]ACF radiolabeled compound in rat remainder (rest of brain) after 2 min; assay type: ADME, organism-based; conditions: in vivo; how it was run: as §4
[25] = species on record: Rattus norvegicus; assay: Organ distribution of [18F]-ACF radiolabeled compound in rat skin after 240 min; assay type: ADME, organism-based; conditions: in vivo, 4 h; how it was run: as §2
[26] = species on record: Rattus norvegicus; assay: Organ distribution of [18F]-ACF radiolabeled compound in rat spleen after 30 min; assay type: ADME, organism-based; conditions: in vivo, 0.5 h; how it was run: as §2
[27] = species on record: Rattus norvegicus; assay: Ratio of regional brain distribution of [18F]ACF radiolabeled compound in rat hippocampus to that of cerebellum after 60 min; assay type: ADME, organism-based; conditions: in vivo, 1 h; how it was run: as §4
[28] = species on record: Rattus norvegicus; assay: Organ distribution of [18F]ACF radiolabeled compound in rat blood after 60 min; assay type: ADME, organism-based; conditions: in vivo, 1 h; how it was run: as §6
[29] = species on record: Rattus norvegicus; assay: Ratio of regional brain distribution of [18F]ACF radiolabeled compound in rat cortex to that of cerebellum after 60 min; assay type: ADME, organism-based; conditions: in vivo, 1 h; how it was run: as §4
[30] = species on record: Rattus norvegicus; assay: Ratio of regional brain distribution of [18F]ACF radiolabeled compound in rat cortex to that of cerebellum after 30 min; assay type: ADME, organism-based; conditions: in vivo, 0.5 h; how it was run: as §4
[31] = species on record: Rattus norvegicus; assay: Organ distribution of [18F]-ACF radiolabeled compound in rat skin after 30 min; assay type: ADME, organism-based; conditions: in vivo, 0.5 h; how it was run: as §2
[32] = species on record: Rattus norvegicus; assay: Organ distribution of [18F]-ACF radiolabeled compound in rat kidney after 240 min; assay type: ADME, organism-based; conditions: in vivo, 4 h; how it was run: as §2
[33] = species on record: Rattus norvegicus; assay: Organ distribution of [18F]-ACF radiolabeled compound in rat brain after 30 min; assay type: ADME, organism-based; conditions: in vivo, 0.5 h; how it was run: as §2
[34] = species on record: Rattus norvegicus; assay: Ratio of regional brain distribution of [18F]-ACF radiolabeled compound in rat remainder to that of cerebellum after 2 min; assay type: ADME, organism-based; conditions: in vivo; how it was run: as §4
[35] = species on record: Rattus norvegicus; assay: Organ distribution of [18F]ACF radiolabeled compound in rat heart after 60 min; assay type: ADME, organism-based; conditions: in vivo, 1 h; how it was run: as §6
[36] = species on record: Rattus norvegicus; assay: Organ distribution of [18F]-ACF radiolabeled compound in rat muscle after 240 min; assay type: ADME, organism-based, Muscle tissue; conditions: in vivo, 4 h; how it was run: as §2
[37] = species on record: Rattus norvegicus; assay: Organ distribution of [18F]ACF radiolabeled compound in rat blood after 240 min; assay type: ADME, organism-based; conditions: in vivo, 4 h; how it was run: as §6
[38] = species on record: Rattus norvegicus; assay: Regional brain distribution of [18F]ACF radiolabeled compound in rat hippocampus after 2 min; assay type: ADME, organism-based; conditions: in vivo; how it was run: as §4

Ratio [1]: 1.24
Dose/g [2]: 7.69 % dose/organ
Dose/g [3]: 0.37%
Dose/g [4]: 0.27 % dose/organ
Ratio [5]: 2.37
Dose/g [6]: 14.9 % dose/organ
Ratio [7]: 2.34
Ratio [8]: 1.93
Ratio [9]: 3.05
Ratio [10]: 1.52
Dose/g [11]: 6.56 % dose/organ
Ratio [12]: 1.89
Dose/g [13]: 0.05%
Dose/g [14]: 2.31%
Ratio [15]: 1.99
Dose/g [16]: 0.09%
Dose/g [17]: 4.76 % dose/organ
Dose/g [18]: 0.05%
Dose/g [19]: 0.38%
Dose/g [20]: 0.26%
Dose/g [21]: 0.32 % dose/organ
Ratio [22]: 1.48
Ratio [23]: 1.8
Dose/g [24]: 1.69%
Dose/g [25]: 1.53 % dose/organ
Dose/g [26]: 0.29 % dose/organ
Ratio [27]: 2.91
Dose/g [28]: 4.65%
Ratio [29]: 2.1
Ratio [30]: 1.69
Dose/g [31]: 6.51 % dose/organ
Dose/g [32]: 0.51 % dose/organ
Dose/g [33]: 1.28 % dose/organ
Ratio [34]: 1.32
Dose/g [35]: 0.11 % dose/organ
Dose/g [36]: 2.08 % dose/organ
Dose/g [37]: 2.33 % dose/organ
Dose/g [38]: 1.6%
Structure (SMILES): CN(C)Cc1ccccc1Sc1cc(F)c(Cl)cc1N
